In ChEMBL document CHEMBL4732210, “Discovery of new phenyl sulfonyl-pyrimidine carboxylate derivatives as the potential multi-target drugs with effective anti-Alzheimer's action: Design, synthesis, crystal structure and in-vitro biological evaluation” (Eur J Med Chem, 2021):

Experiments:
Format in all cases: cell-based
Details in all cases: Erythrocyte
[1] = compound: CCOC(=O)c1c(C)nc(N2CCN(S(=O)(=O)c3ccc(NC(C)=O)c(Cl)c3)CC2)nc1-c1ccc(OC)c(OC)c1; experiment: Non-competitive inhibition of AChE in human erythrocytes assessed as Vmax at 100 nM measured at 2 mins interval for 10 mins by Lineweaver-Burk plot analysis
Summary of the method: (§1)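 Human AChE kinetics in the Ellman DTNB assay. Inhibitor at 25, 50 and 100 nM, each with six ATCI concentrations, against an inhibitor-free series. Activity read every 2 min over 10 min. Km and Vmax from Michaelis–Menten non-linear regression; mechanism from Lineweaver–Burk plots; Ki from Dixon plot over four inhibitor concentrations and from slope/intercept replots. Triplicate.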

[2] = compound: CCOC(=O)c1c(C)nc(N2CCN(S(=O)(=O)c3ccc(NC(C)=O)c(Cl)c3)CC2)nc1-c1ccc(OC)c(OC)c1; experiment: Non-competitive inhibition of AChE in human erythrocytes assessed as Km at 25 nM measured at 2 mins interval for 10 mins by Lineweaver-Burk plot analysis; summary of the method: as §1
[3] = compound: CCOC(=O)c1c(C)nc(N2CCN(S(=O)(=O)c3ccc(NC(C)=O)c(Cl)c3)CC2)nc1-c1ccc(OC)c(OC)c1; experiment: Non-competitive inhibition of AChE in human erythrocytes assessed as Vmax at 50 nM measured at 2 mins interval for 10 mins by Lineweaver-Burk plot analysis; summary of the method: as §1
[4] = compound: CCOC(=O)c1c(C)nc(N2CCN(S(=O)(=O)c3ccc(NC(C)=O)c(Cl)c3)CC2)nc1-c1ccc(OC)c(OC)c1; experiment: Non-competitive inhibition of AChE in human erythrocytes assessed as Km at 100 nM measured at 2 mins interval for 10 mins by Lineweaver-Burk plot analysis; summary of the method: as §1
[5] = compound: CCOC(=O)c1c(C)nc(N2CCN(S(=O)(=O)c3ccc(NC(C)=O)c(Cl)c3)CC2)nc1-c1ccc(OC)c(OC)c1; experiment: Non-competitive inhibition of AChE in human erythrocytes assessed as Vmax at 25 nM measured at 2 mins interval for 10 mins by Lineweaver-Burk plot analysis; summary of the method: as §1
[6] = compound: CCOC(=O)c1c(C)nc(N2CCN(S(=O)(=O)c3ccc(NC(C)=O)c(Cl)c3)CC2)nc1-c1ccc(OC)c(OC)c1; experiment: Non-competitive inhibition of AChE in human erythrocytes assessed as Km at 50 nM measured at 2 mins interval for 10 mins by Lineweaver-Burk plot analysis; summary of the method: as §1

B1: Acetylcholinesterase (Homo sapiens), P22303 (protein)
chain: MRPPQCLLHTPSLASPLLLLLLWLLGGGVGAEGREDAELLVTVRGGRLRGIRLKTPGGPVSAFLGIPFAEPPMGPRRFLPPEPKQPWSGVVDATTFQSVCYQYVDTLYPGFEGTEMWNPNRELSEDCLYLNVWTPYPRPTSPTPVLVWIYGGGFYSGASSLDVYDGRFLVQAERTVLVSMNYRVGAFGFLALPGSREAPGNVGLLDQRLALQWVQENVAAFGGDPTSVTLFGESAGAASVGMHLLSPPSRGLFHRAVLQSGAPNGPWATVGMGEARRRATQLAHLVGCPPGGTGGNDTELVACLRTRPAQVLVNHEWHVLPQESVFRFSFVPVVDGDFLSDTPEALINAGDFHGLQVLVGVVKDEGSYFLVYGAPGFSKDNESLISRAEFLAGVRVGVPQVSDLAAEAVVLHYTDWLHPEDPARLREALSDVVGDHNVVCPVAQLAGRLAAQGARVYAYVFEHRASTLSWPLWMGVPHGYEIEFIFGIPLDPSRNYTAEEKIFAQRLMRYWANFARTGDPNEPRDPKAPQWPPYTAGAQQYVSLDLRPLEVRRGLRAQACAFWNRFLPKLLSATDTLDEAERQWKAEFHRWSSYMVHWKNQFDHYSKQDRCSDL
Vmax [1]: 5.54 U/min
Km [2]: 0.0772 µM
Vmax [3]: 6.52 U/min
Km [4]: 0.0965 µM
Vmax [5]: 7.2 U/min
Km [6]: 0.0852 µM
